From ChEMBL document CHEMBL4138242, “Synthesis and antibacterial evaluation of novel cationic chalcone derivatives possessing broad spectrum antibacterial activity” (Eur J Med Chem, 2018)
Activity calls are given as the source filed them. The rule behind the calls is not given here.

Tests used:
Staphylococcus aureus [1] = assay: Bactericidal activity against Staphylococcus aureus ATCC 29213 at 6 times MIC after 6 hrs by time-kill assay; type: functional, organism-based
Summary of the method: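 An overnight culture was diluted 1:10,000 in MHB and grown at 37 °C and 225 rpm for 2 h or 5 h. It was then challenged in tubes at 6× and 8× MIC, with vancomycin (6 µg/mL) as comparator. At intervals, aliquots were pelleted, resuspended in PBS, and tenfold dilutions plated on MHA overnight at 37 °C to give CFU/mL. Biological replicates were run.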

Staphylococcus aureus [2] = assay: Antibacterial activity against methicillin-resistant Staphylococcus aureus clinical isolate 1207007 after 16 to 20 hrs by broth microdilution method; type: functional
Summary of the method: (§1)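 CLSI broth microdilution in Mueller-Hinton broth. A 4-6 h culture was diluted to about 10⁶ CFU/mL and mixed 1:1 with compound dilutions prepared at 256 to 0.5 µg/mL from aqueous stocks. Plates were incubated at 37 °C for 16-20 h and read visually for MIC. Each concentration was run in duplicate, and the experiment was repeated at least twice. Vancomycin and meropenem were comparators.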

Staphylococcus aureus [3] = assay: Antibacterial activity against methicillin-resistant Staphylococcus aureus clinical isolate 1208143 after 16 to 20 hrs by broth microdilution method; type: functional; summary of the method: as §1
Escherichia coli [4] = assay: Disruption of 72 hrs cultured Escherichia coli ATCC 25922 biofilm assessed as decrease in cell viability in biofilm after 24 hrs by crystal violet staining-based assay; type: functional, organism-based
Staphylococcus aureus [5] = assay: Antibacterial activity against methicillin-resistant Staphylococcus aureus clinical isolate 0831010 after 16 to 20 hrs by broth microdilution method; type: functional; summary of the method: as §1
Staphylococcus aureus [6] = assay: Antibacterial activity against methicillin-resistant Staphylococcus aureus clinical isolate 20130911034sau after 16 to 20 hrs by broth microdilution method; type: functional; summary of the method: as §1
Staphylococcus aureus [7] = assay: Antibacterial activity against Staphylococcus aureus ATCC 29213 after 16 to 20 hrs by broth microdilution method; type: functional
Summary of the method: (§2)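 Broth microdilution per CLSI. Bacteria grown 4-6 h (about 10⁸ CFU/mL), then diluted to about 10⁶ CFU/mL. Medium: Mueller-Hinton broth, except Luria-Bertani broth for E. coli. Compounds in sterile water, twofold series 256-0.5 µg/mL, mixed 1:1 with inoculum, 37 °C for 16-20 h. MIC is the lowest concentration without visible growth. Duplicate wells; experiment repeated at least twice.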

Escherichia coli [8] = assay: Induction of cytoplasmic membrane depolarization in Escherichia coli ATCC 25922 at 10 to 20 ug/ml measured every 2 mins for 12 mins by DiSC35 dye-based fluorescence assay; type: functional, organism-based
Summary of the method: (§3)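 Mid-log cells (~10⁸ CFU/mL) were suspended in PBS (S. aureus) or HEPES/glucose/KCl with EDTA (E. coli). They were preloaded with DiSC3(5) for 30 min (S. aureus) or 40 min (E. coli), and baseline fluorescence was read for 8 min. Compound was added to 20 µg/mL final, and fluorescence (ex 622/em 670 nm) was read every 2 min for 12 min. Water served as control.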

[9] = Hemolytic activity in sheep RBC after 1 hr; type: ADME, cell-based, Ovis aries, Erythrocyte; settings: sheep red blood cells (erythrocytes)
Summary of the method: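 Sheep red blood cells (150 µL suspension) mixed with 50 µL of compound dilutions (5120-10 µg/mL), 1 h at 37 °C, then centrifuged. Supernatant read at 540 nm. Percent hemolysis calculated relative to RBC-only control (0%) and 0.1% Triton X-100 (100%).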

Staphylococcus aureus [10] = assay: Induction of inner membrane permeabilization in Staphylococcus aureus ATCC 29213 at 10 to 20 ug/ml measured every 2 mins for 12 mins by propidium iodide staining-based fluorescence assay; type: functional, organism-based
Summary of the method: (§4)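 Mid-log cells (~10⁸ CFU/mL) were suspended in PBS (S. aureus) or HEPES/glucose/KCl (E. coli). They were preincubated with propidium iodide for 30 min (S. aureus) or 40 min (E. coli), and baseline fluorescence was read for 8 min. Compound was added to 20 µg/mL final, and fluorescence (ex 535/em 617 nm) was read every 2 min for 12 min.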

Staphylococcus aureus [11] = assay: Antibacterial activity against methicillin-resistant Staphylococcus aureus clinical isolate 1105183 cono7 after 16 to 20 hrs by broth microdilution method; type: functional; summary of the method: as §1
Salmonella enterica = assay: Antibacterial activity against Salmonella enterica ATCC 13076 after 16 to 20 hrs by broth microdilution method; type: functional; summary of the method: as §2
Staphylococcus aureus [12] = assay: Antibacterial activity against methicillin-resistant Staphylococcus aureus clinical isolate 1104060 after 16 to 20 hrs by broth microdilution method; type: functional; summary of the method: as §1
Staphylococcus aureus [13] = assay: Bactericidal activity against methicillin-resistant Staphylococcus aureus in presence of 50% sheep serum after 20 to 24 hrs; type: functional; settings: read-out: MBC99.9
Summary of the method: (§5)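 MRSA at 10⁵ CFU/mL in 50% MHB plus 50% sheep serum, plasma or defibrinated blood; serum and plasma were obtained by centrifugation at 3,500 rpm for 10 min. Aqueous dilutions prepared at 512-4 µg/mL were added 1:3 to the suspension and incubated for 20-24 h at 37 °C. Well contents (20 µL) were plated on MHA for 20-24 h, and MBC was the concentration giving no colonies.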

Staphylococcus aureus [14] = assay: Antibacterial activity against methicillin-resistant Staphylococcus aureus clinical isolate 20131012632sau after 16 to 20 hrs by broth microdilution method; type: functional; summary of the method: as §1
HeLa [15] = assay: Cytotoxicity against human HeLa cells at 2 to 4 times MIC after 24 hrs by calcein AM/propidium iodide staining-based fluorescence microscopic method; type: cell-based
Summary of the method: (§6)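 HeLa cells in DMEM with 10% FBS (37 °C, 5% CO₂), seeded in 12-well plates and left to adhere overnight. Treated 24 h with compound at 2× and 4× MIC; untreated and 0.1% Triton X-100 controls. Cells washed with PBS and imaged for morphology. For live/dead imaging, stained with 2 µM calcein AM and 4.5 µM PI for 15 min at 37 °C.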

Escherichia coli [16] = assay: Induction of inner membrane permeabilization in Escherichia coli ATCC 25922 at 10 to 20 ug/ml measured every 2 mins for 12 mins by propidium iodide staining-based fluorescence assay; type: functional, organism-based; summary of the method: as §4
Staphylococcus aureus [17] = assay: Induction of cytoplasmic membrane depolarization in Staphylococcus aureus ATCC 29213 at 10 to 20 ug/ml measured every 2 mins for 12 mins by DiSC35 dye-based fluorescence assay; type: functional, organism-based; summary of the method: as §3
Enterococcus faecalis = assay: Antibacterial activity against Enterococcus faecalis ATCC 29212 after 16 to 20 hrs by broth microdilution method; type: functional; summary of the method: as §2
HeLa [18] = assay: Cytotoxicity against human HeLa cells assessed as effect on cell morphology at 2 to 4 times MIC after 24 hrs by electron scanning microscopic method; type: cell-based; summary of the method: as §6
Staphylococcus aureus [19] = assay: Ratio of MBC99.9 for methicillin-resistant Staphylococcus aureus in presence of 50% sheep serum to MBC99.9 for methicillin-resistant Staphylococcus aureus ATCC 29213 in presence of 50% sheep plasma; type: functional; summary of the method: as §5
Staphylococcus aureus [20] = assay: Antibacterial activity against methicillin-resistant Staphylococcus aureus clinical isolate 0906202 after 16 to 20 hrs by broth microdilution method; type: functional; summary of the method: as §1
Staphylococcus aureus [21] = assay: Bactericidal activity against methicillin-resistant Staphylococcus aureus in presence of 50% sheep blood after 20 to 24 hrs; type: functional; settings: read-out: MBC99.9; summary of the method: as §5
Staphylococcus aureus [22] = assay: Antibacterial activity against methicillin-resistant Staphylococcus aureus clinical isolate 1-may after 16 to 20 hrs by broth microdilution method; type: functional; summary of the method: as §1
Escherichia coli [23] = assay: Bactericidal activity against Escherichia coli ATCC 25922 at 6 to 8 times MIC after 6 hrs by time-kill assay; type: functional, organism-based
Summary of the method: (§7)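 Overnight cultures diluted 1:10,000 in MHB and grown at 37 °C, 225 rpm, for 2 h (early exponential) or 5 h (late exponential). Cells exposed to compound at 6× or 8× MIC in tubes at 37 °C, 225 rpm. At intervals, aliquots were spun, resuspended in PBS, tenfold diluted, plated on MHA overnight at 37 °C and counted as CFU/mL. Biological replicates.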

Escherichia coli [24] = assay: Antibacterial activity against Escherichia coli ATCC 25922 after 16 to 20 hrs by broth microdilution method; type: functional; summary of the method: as §2
Staphylococcus aureus [25] = assay: Bactericidal activity against Staphylococcus aureus ATCC 29213 at 6 times MIC after 3 hrs by time-kill assay (reference value: 10^6.1 CFU/ml); type: functional; summary of the method: as §7

CN[C@H](CC(C)C)C(=O)N[C@H]1C(=O)N[C@@H](CC(N)=O)C(=O)N[C@H]2C(=O)N[C@H]3C(=O)N[C@H](C(=O)N[C@H](C(=O)O)c4cc(O)cc(O)c4-c4cc3ccc4O)[C@H](O)c3ccc(c(Cl)c3)Oc3cc2cc(c3O[C@@H]2O[C@H](CO)[C@@H](O)[C@H](O)[C@H]2O[C@H]2C[C@](C)(N)[C@H](O)[C@H](C)O2)Oc2ccc(cc2Cl)[C@H]1O
Activity (Staphylococcus aureus [1]): inactive

CCCCCCCC[N+](C)(C)CC(=O)Nc1ccc(C(=O)/C=C/c2ccccc2)cc1.[Cl-]
MIC (Staphylococcus aureus [2]): 0.5 µg/mL | MIC (Staphylococcus aureus [3]): 2 µg/mL | Activity (Escherichia coli [4]): Active | MIC (Staphylococcus aureus [5]): 1 µg/mL | MIC (Staphylococcus aureus [6]): 0.5 µg/mL | MIC (Staphylococcus aureus [7]): 1 µg/mL | Activity (Escherichia coli [8]): Active | HC50 at 1 h [9]: 228 µg/mL | Activity (Staphylococcus aureus [10]): Active | MIC (Staphylococcus aureus [11]): 1 µg/mL | MIC (Salmonella enterica): 4 µg/mL | MIC (Staphylococcus aureus [12]): 8 µg/mL | MBC (Staphylococcus aureus [13]): 32 µg/mL | MIC (Staphylococcus aureus [14]): 4 µg/mL | Activity (HeLa [15]): Toxic | Activity (Escherichia coli [16]): Active | Activity (Staphylococcus aureus [17]): Active | MIC (Enterococcus faecalis): 1 µg/mL | Activity (HeLa [18]): Non-Toxic | Ratio (Staphylococcus aureus [19]): 2 | MIC (Staphylococcus aureus [20]): 4 µg/mL | MBC (Staphylococcus aureus [21]): 128 µg/mL | MIC (Staphylococcus aureus [22]): 1 µg/mL | Activity (Escherichia coli [23]): Active | MIC (Escherichia coli [24]): 2 µg/mL | Activity (Staphylococcus aureus [25]): 1 CFU/ml
